Results: ChEMBL document CHEMBL4043307, “Toward β-Secretase-1 Inhibitors with Improved Isoform Selectivity” (J Med Chem, 2018)
Each block holds one compound with its values, some of them ahead of it. The source made the active and inactive calls. No cut-off for these calls is given here.

Columns and labels:
[1] = Intrinsic clearance in rat hepatocytes assessed per million cells at 1 uM after 120 mins by LC-MS/MS method; type: ADME, cell-based, Hepatocyte; settings: 2 h
[2] = Unbound brain-to-plasma concentration ratio in CD rat at 5 mg/kg, po as cassette dose after 2 hrs by LC-MS/MS method; type: ADME, organism-based; settings: brain and plasma, read-out: K(p,uu,brain)
Liver = assay: Intrinsic clearance in human liver microsomes at 1 uM after 30 mins by LC-MS/MS method; type: ADME, microsome; settings: 0.5 h
Beta-secretase 1 [3] = molecular target: T1, Beta-secretase 1 (Homo sapiens, UniProt P56817); assay: Inhibition of human BACE1 (1 to 460 residues) fused with Fc domain of IgG1 expressed in HEK293 cells preincubated for 10 mins followed by substrate addition measured after 17 mins by TR-FRET assay; type: cell-based
T1 sequence (P56817 whole entry, the tested form may be a part): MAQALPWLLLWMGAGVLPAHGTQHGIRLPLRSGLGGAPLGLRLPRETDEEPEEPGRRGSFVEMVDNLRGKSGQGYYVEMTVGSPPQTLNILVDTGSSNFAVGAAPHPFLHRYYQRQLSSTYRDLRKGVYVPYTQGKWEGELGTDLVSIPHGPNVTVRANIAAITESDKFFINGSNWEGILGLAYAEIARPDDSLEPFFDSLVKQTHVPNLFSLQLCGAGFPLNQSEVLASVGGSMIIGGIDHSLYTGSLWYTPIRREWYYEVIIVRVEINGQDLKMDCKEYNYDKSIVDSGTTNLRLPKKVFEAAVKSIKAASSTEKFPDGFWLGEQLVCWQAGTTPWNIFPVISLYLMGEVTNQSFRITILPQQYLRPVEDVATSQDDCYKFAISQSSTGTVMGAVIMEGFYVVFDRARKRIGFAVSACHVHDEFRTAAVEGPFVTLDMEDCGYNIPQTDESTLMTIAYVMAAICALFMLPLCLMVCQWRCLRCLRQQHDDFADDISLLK
Summary of the method: (§1)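 Biochemical protease assays on the human BACE1 or BACE2 enzyme. Both assays use the same fluorescently labelled peptide substrate, designed to span the BACE cleavage site of APP.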

Beta-secretase 1 [4] = molecular target: T1, Beta-secretase 1; assay: Inhibition of BACE1 in human SH-SY5Y cells assessed as decrease in sAPP-beta release after 16 to 17 hrs; type: cell-based
[5] = Apparent permeability across MDCK cells expressing MDR1 after 2 hrs by LC-MS/MS method; type: ADME, cell-based, Canis lupus familiaris; settings: dog
[6] = Unbound brain-to-plasma concentration ratio in CD rat at 1 mg/kg, po as cassette dose after 2 hrs by LC-MS/MS method; type: ADME, organism-based; settings: brain and plasma, read-out: K(p,uu,brain)
Beta-secretase 2 [7] = molecular target: T2, Beta-secretase 2 (Homo sapiens, UniProt Q9Y5Z0); assay: Inhibition of BACE2 in human MNT1 cells assessed as increase in M-beta accumulation at 10 nM after 24 hrs by Western blot method; type: cell-based; settings: 0.01 µM
T2 sequence (Q9Y5Z0 whole entry): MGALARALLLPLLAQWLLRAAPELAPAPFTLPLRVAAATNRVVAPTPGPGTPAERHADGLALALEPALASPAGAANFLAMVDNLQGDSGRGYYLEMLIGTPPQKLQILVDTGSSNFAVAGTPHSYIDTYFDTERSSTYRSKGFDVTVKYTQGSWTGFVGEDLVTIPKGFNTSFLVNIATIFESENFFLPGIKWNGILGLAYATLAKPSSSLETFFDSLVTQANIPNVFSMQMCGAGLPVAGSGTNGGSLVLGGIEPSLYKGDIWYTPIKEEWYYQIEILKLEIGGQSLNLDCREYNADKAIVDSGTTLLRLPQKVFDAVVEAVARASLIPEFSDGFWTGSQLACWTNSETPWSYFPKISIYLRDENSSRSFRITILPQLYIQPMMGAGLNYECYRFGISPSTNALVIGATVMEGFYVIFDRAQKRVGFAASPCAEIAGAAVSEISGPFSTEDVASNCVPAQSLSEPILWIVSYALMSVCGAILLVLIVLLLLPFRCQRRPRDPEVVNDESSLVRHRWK
Summary of the method: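 Human melanocyte MNT1 cells incubated with a range of inhibitor concentrations or vehicle (0.1% DMSO), then processed to detect parent PMEL (P1) and the proteolytically cleaved Mβ fragment. Mβ accumulation serves as the read-out of BACE2 inhibition.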

Beta-secretase 2 [8] = molecular target: T2, Beta-secretase 2; assay: Inhibition of human BACE2 (1 to 473 residues) using CEVNLDAEFK as substrate preincubated for 10 mins followed by substrate addition measured after 6.5 hrs by TR-FRET assay; summary of the method: as §1
Brain = assay: Fraction unbound in C57BL/6 mouse brain at 50 mg/kg, po after 3 hrs by LC-MS/MS analysis; type: ADME, organism-based; settings: in vivo
Beta-secretase 2 [9] = molecular target: T2, Beta-secretase 2; assay: Inhibition of BACE2 in human MNT1 cells assessed as increase in M-beta accumulation at 10 uM after 24 hrs by Western blot method; type: cell-based
Summary of the method: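 Human melanocyte MNT1 cells incubated with a range of inhibitor concentrations or vehicle (0.1% DMSO). Cells then processed to detect parent PMEL (P1) and the proteolytically cleaved Mβ fragment. Mβ fragment accumulation serves as the read-out of BACE2 inhibition.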

[10] = molecular target: Voltage-gated inwardly rectifying potassium channel KCNH2 (Homo sapiens, UniProt Q12809); assay: Inhibition of human ERG
Chain of Voltage-gated inwardly rectifying potassium channel KCNH2 (Q12809 whole entry): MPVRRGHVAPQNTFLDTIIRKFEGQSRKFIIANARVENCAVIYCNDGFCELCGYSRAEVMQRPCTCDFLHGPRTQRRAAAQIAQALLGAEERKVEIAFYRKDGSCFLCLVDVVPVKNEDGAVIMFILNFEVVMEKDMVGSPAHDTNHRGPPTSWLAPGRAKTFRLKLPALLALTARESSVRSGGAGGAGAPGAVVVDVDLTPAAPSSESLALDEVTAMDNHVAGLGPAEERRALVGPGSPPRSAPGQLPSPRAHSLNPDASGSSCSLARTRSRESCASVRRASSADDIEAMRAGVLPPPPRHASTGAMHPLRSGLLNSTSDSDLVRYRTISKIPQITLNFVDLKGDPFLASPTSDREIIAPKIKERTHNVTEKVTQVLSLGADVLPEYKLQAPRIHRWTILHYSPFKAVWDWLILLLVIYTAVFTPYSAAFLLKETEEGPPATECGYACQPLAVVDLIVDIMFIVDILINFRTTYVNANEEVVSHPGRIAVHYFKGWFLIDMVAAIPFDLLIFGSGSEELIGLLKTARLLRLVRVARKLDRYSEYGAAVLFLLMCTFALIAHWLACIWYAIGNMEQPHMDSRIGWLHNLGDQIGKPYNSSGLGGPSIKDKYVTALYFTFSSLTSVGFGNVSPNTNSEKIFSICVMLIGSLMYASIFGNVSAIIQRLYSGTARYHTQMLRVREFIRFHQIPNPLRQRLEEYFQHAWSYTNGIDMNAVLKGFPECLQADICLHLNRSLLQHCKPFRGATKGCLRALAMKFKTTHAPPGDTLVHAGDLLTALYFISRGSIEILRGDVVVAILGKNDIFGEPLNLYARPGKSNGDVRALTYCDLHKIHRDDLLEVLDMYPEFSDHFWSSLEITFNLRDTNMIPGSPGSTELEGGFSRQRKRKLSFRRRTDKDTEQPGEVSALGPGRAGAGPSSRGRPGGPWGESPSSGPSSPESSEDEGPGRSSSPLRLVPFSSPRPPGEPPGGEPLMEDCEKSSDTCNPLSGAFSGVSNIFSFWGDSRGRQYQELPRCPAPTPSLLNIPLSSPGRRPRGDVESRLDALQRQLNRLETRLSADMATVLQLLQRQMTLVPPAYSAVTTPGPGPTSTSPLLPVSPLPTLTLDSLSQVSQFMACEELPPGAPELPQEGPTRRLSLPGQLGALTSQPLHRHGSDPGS

Mus musculus [11] = assay: Reduction of amyloid beta-42 levels in C57BL/6 mouse brain at 50 mg/kg, po after 3 hrs by immunoassay relative to vehicle-treated control; type: functional; design: scale not given: the % may be the effect or the level left
Summary of the method: (§2)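 PK/PD study in C57BL/6 mice given 50 mg/kg orally. Brain Aβ40 and Aβ42 and plasma Aβ40 levels were followed over time alongside free brain and plasma exposure, and compared with vehicle-treated controls.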

hERG (KCNH2) = hERG (KCNH2) (Homo sapiens, UniProt Q12809); assay: Inhibition of human ERG at 11.1 uM relative to control
Chain of hERG (KCNH2) (Q12809 whole entry): as above

[12] = molecular target: Cathepsin D (Homo sapiens) (UniProt P07339); assay: Inhibition of human cathepsin D up to 100 uM using MOCAc-Gly-Lys-Pro-Ile-Leu-Phe-Phe-Arg-Leu-Lys(Dnp)-D-Arg-NH2 as substrate after 10 mins by spectrophotometric method; settings: tested as the 2H-labelled form
Chain of Cathepsin D (Homo sapiens) (P07339 65-162 limits assumed): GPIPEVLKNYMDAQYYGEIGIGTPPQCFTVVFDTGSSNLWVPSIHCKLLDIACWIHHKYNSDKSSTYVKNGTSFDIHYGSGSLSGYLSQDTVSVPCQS
Chain of Cathepsin D (Homo sapiens) (P07339 169-412 limits assumed): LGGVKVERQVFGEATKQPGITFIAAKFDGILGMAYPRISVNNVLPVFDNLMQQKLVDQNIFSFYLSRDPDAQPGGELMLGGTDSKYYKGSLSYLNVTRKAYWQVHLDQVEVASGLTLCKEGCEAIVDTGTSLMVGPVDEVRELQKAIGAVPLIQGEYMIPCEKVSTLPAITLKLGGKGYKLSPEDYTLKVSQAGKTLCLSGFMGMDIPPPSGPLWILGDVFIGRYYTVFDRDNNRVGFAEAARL

Mus musculus [13] = assay: Reduction of amyloid beta-40 levels in C57BL/6 mouse plasma at 50 mg/kg, po after 1.5 to 16 hrs by immunoassay; type: functional, organism-based; settings: tested as the 2H-labelled form; summary of the method: as §2
[14] = molecular target: Cathepsin S (Homo sapiens) (UniProt P25774); assay: Inhibition of full length recombinant human cathepsin S up to 100 uM using Z-Leu-Arg-AMC as substrate after 30 mins by spectrophotometric method; settings: tested as the 2H-labelled form
Chain of Cathepsin S (Homo sapiens) (P25774 115-331 limits assumed): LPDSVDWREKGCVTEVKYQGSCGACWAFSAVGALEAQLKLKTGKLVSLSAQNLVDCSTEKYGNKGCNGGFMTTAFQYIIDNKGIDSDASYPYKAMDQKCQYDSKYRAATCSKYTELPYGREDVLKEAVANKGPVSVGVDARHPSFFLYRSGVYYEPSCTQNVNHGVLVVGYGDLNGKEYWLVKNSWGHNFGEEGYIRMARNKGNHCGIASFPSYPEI

Mus musculus [15] = assay: Reduction of amyloid beta-42 levels in C57BL/6 mouse brain at 50 mg/kg, po after 1.5 to 16 hrs by immunoassay relative to vehicle-treated control; type: functional, organism-based; settings: tested as the 2H-labelled form; summary of the method: as §2
Sus scrofa = organism: Sus scrofa; assay: Inhibition of pig pepsin up to 100 uM using MOCAc-Ala-Pro-Ala-Lys-Phe-Phe-Arg-Leu-Lys(Dnp)-NH2 as substrate after 60 mins by spectrophotometric method; settings: tested as the 2H-labelled form
Mus musculus [16] = assay: Reduction of amyloid beta-40 levels in C57BL/6 mouse brain at 50 mg/kg, po after 1.5 to 16 hrs by immunoassay relative to vehicle-treated control; type: functional, organism-based; settings: tested as the 2H-labelled form; summary of the method: as §2
Renin (Homo sapiens) = molecular target: T3, Renin (Homo sapiens) (UniProt P00797); assay: Inhibition of full length recombinant human renin up to 100 uM using DABCYL-gamma-Abu-Ile-His-Pro-Phe-His-Leu-Val-Ile-His-Thr-EDANS as substrate after 60 mins by spectrophotometric method; settings: tested as the 2H-labelled form
T3 sequence (whole entry): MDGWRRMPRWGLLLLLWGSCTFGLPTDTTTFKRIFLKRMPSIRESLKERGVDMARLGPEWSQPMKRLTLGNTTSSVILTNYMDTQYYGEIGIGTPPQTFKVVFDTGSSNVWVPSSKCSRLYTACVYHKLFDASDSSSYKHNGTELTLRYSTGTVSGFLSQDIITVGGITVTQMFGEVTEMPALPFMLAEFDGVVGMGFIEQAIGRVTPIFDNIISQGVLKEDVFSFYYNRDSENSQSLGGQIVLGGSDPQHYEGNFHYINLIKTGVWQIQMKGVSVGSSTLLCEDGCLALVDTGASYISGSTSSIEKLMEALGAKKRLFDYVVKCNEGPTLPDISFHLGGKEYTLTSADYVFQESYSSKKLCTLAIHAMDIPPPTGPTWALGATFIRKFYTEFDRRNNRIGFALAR

- CLH [1]: 8.7 µL/min/10^6 cells
- Kp uu at 2 h [2]: 0.68
- CLH (Liver): 11.5 µL/min/mg
SMILES: [2H]C1([2H])OC(N)=N[C@]12c1cc(-c3cc(Cl)cc(C#N)c3)ccc1C[C@]21CC[C@@H](OC)CC1

- Ki (Beta-secretase 1 [3]): 430 nM
- IC50 (Beta-secretase 1 [4]): 7 nM
SMILES: [2H]C1([2H])OC(N)=N[C@]12c1cc(-c3cccnc3)ccc1C[C@]21CC[C@@H](OC)CC1

- permeability [5]: Impermeable
- Kp uu at 2 h [6]: 0.21
- CLH [1]: 11.6 µL/min/10^6 cells
- CLH (Liver): 11.1 µL/min/mg
SMILES: CO[C@H]1CC[C@]2(CC1)Cc1ccc(-c3cc(Cl)cc(C#N)c3)cc1[C@@]21COC(N)=N1

- inhibition (INH) (Beta-secretase 2 [7]): Active
- IC50 (Beta-secretase 2 [8]): 0.9 nM
SMILES: NC1=N[C@@](c2cccc(-c3cncnc3)c2)(c2ccnc(C(F)F)c2)c2cccc(F)c21 [AZD-3839]

- Ki (Beta-secretase 1 [3]): 134 nM
- IC50 (Beta-secretase 1 [4]): 7 nM
SMILES: [2H]C1([2H])OC(N)=N[C@]12c1cc(-c3cncnc3)ccc1C[C@]21CC[C@@H](OC)CC1

SMILES: [2H]C1([2H])OC(N)=N[C@]12c1cc(-c3cncnc3)ccc1C[C@@]21CC[C@H](OC)[C@@H](C)C1
- Drug uptake(free) (Brain): 50 nM
- CLH [1]: 66 µL/min/10^6 cells
- inhibition (INH) (Beta-secretase 2 [9]): Active
- IC50 [10]: > 33000 nM
- Activity (Mus musculus [11]): 30%
- CLH (Liver): 47 µL/min/mg

- CLH [1]: 138 µL/min/10^6 cells
- CLH (Liver): 149 µL/min/mg
SMILES: [2H]C1([2H])OC(N)=N[C@]12c1cc(-c3cncnc3)ccc1C[C@]21CC[C@@H](OC)[C@H](CC)C1
- inhibition at 11.1 µM (hERG (KCNH2)): 15%

- Kp uu at 2 h [6]: 0.07
- CLH [1]: 23.9 µL/min/10^6 cells
- CLH (Liver): 13.9 µL/min/mg
SMILES: COc1cc(C#N)cc(-c2ccc3c(c2)[C@@]2(COC(N)=N2)[C@]2(CC[C@H](OC)CC2)C3)c1

SMILES: [2H]C1([2H])OC(N)=N[C@]12c1cc(-c3cncnc3)ccc1C[C@]21CC[C@@H](OC)[C@H](C)C1
- CLH [1]: 82 µL/min/10^6 cells
- IC50 [10]: > 33000 nM
- CLH (Liver): 52.4 µL/min/mg

- CLH [1]: 158 µL/min/10^6 cells
- CLH (Liver): 153 µL/min/mg
SMILES: [2H]C1([2H])OC(N)=N[C@]12c1cc(-c3cncnc3)ccc1C[C@@]21CC[C@H](OC)[C@@H](CC)C1
- inhibition at 11.1 µM (hERG (KCNH2)): 29%

- CLH [1]: 137 µL/min/10^6 cells
- CLH (Liver): 187 µL/min/mg
SMILES: [2H]C1([2H])OC(N)=N[C@]12c1cc(-c3cncnc3)ccc1C[C@@]21C[C@@H](C)[C@H](OC)[C@@H](C)C1 (racemic)

- CLH [1]: 25.1 µL/min/10^6 cells
- Kp uu at 2 h [2]: 0.27
- CLH (Liver): 15.7 µL/min/mg
SMILES: [2H]C1([2H])OC(N)=N[C@]12c1cc(-c3cc(C#N)cc(OC)c3)ccc1C[C@]21CC[C@@H](OC)CC1

SMILES: CO[C@H]1CC[C@@]2(Cc3ccc(-c4cncnc4)cc3[C@@]23COC(N)=N3)C[C@@H]1C
- inhibition [12]: inactive
- Activity (Mus musculus [13]): Active
- inhibition [14]: inactive
- Activity (Mus musculus [15]): inactive
- inhibition (Sus scrofa): inactive
- Activity (Mus musculus [16]): inactive
- inhibition (Renin (Homo sapiens)): inactive
